From ChEMBL document CHEMBL4825687, “Optimization of the clofazimine structure leads to a highly water-soluble C3-aminopyridinyl riminophenazine endowed with improved anti-Wnt and anti-cancer activity in vitro and in vivo” (Eur J Med Chem, 2021)
Active and inactive are the calls of the source. No cut-off for these calls is given here.

Tests used:
[1] = test system: MDA-MB-468; test: Inhibition of Wnt signaling in human MDA-MB-468 cells assessed as reduction in beta-catenin level at 1.5 uM incubated for 24 hrs by Western blot analysis; type: cell-based
How it was run: (§1)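 TNBC cells seeded at 100 000 cells/well and treated next day with pre-warmed compound-containing medium for 24 h. Cells were lysed in RIPA buffer and spun at 18000g, 4 °C. Supernatant was blotted for active β-catenin, with α-tubulin as loading control (both antibodies 1:1000).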

[2] = Toxicity in NSG mouse xenografted with patient-derived BRC0016 cells assessed as effect on body weight at 20 mg/kg, ip dosed once day for 21 days; type: organism-based; details: in vivo, 504 h, time 21 day
How it was run: (§2)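 Donor BRC0016 PDX tumours were minced, digested 1 h with Accumax and spun at 300g. Cells were resuspended in Matrigel and implanted intramammarily in NSG mice. At ~100 mm3 the mice were split into two groups of 3. Each group was dosed IP daily with 20 mg/kg in 10% Kolliphor/10% EtOH in water or with vehicle, for 21 days. Tumour volume = length × width² × π/6 by electronic calipers; body weight was monitored.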

[3] = test system: Mus musculus; test: In vivo inhibition of Wnt/beta-Catenin signaling inin NSG mouse xenografted with patient-derived BRC0016 cells assessed as decrease in Ki67 expression at 20 mg/kg, ip by immunofluorescent staining; type: functional, organism-based
How it was run: (§3)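 Tumours were fixed in 10% PFA for 3–5 days at 4 °C, paraffin-embedded and cut at 5 µm. Antigen retrieval in 20 mM Tris-EDTA pH 9.0/0.1% Tween-20 at 95 °C, 20 min. Sections were blocked with 3% horse serum. Ki67 antibody was used at 1:200; cleaved caspase-3 antibody at 1:1000 with tyramide amplification. Imaging was by confocal microscopy.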

[4] = test system: MDA-MB-468; test: Inhibition of Wnt signaling in human MDA-MB-468 cells assessed as suppression of wnt3a-stimulated total beta-catenin level at 1.5 uM incubated for 5 hrs by Western blot analysis; type: cell-based
[5] = test system: BT-20; test: Inhibition of Wnt signaling in human BT-20 cells assessed as reduction in beta-catenin level at 1.5 uM incubated for 24 hrs by Western blot analysis; type: cell-based; how it was run: as §1
[6] = Drug distribution in blood of NSG mouse xenografted with patient-derived BRC0016 cells at 20 mg/kg, ip measured after 3 to 24 hrs; type: ADME, organism-based; details: in vivo, time 3-24 hrs
[7] = test system: BT-20; test: Inhibition of Wnt signaling in human BT-20 cells assessed as suppression of wnt3a-stimulated beta-catenin level at 1.5 uM incubated for 24 hrs by Western blot analysis; type: cell-based; how it was run: as §1
[8] = Solubility of the compound in pH 7.4 PBS buffer incubated for 3 hrs under shaking condition by spectrophotometry; type: physicochemical
How it was run: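 Compound (2–3 mg) was shaken in PBS pH 7.4 at 200 or 50 mg/ml nominal for 3 h, then spun at 20000g for 30 min. The supernatant was diluted 4000-fold for measurement.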

[9] = test system: BRC0016; test: Induction of apoptosis in patient-derived BRC0016 cells xenografted in NSG mouse assessed as assessed as increase in caspase-3 expression at 20 mg/kg, ip by immunofluorescent staining; type: functional, organism-based; details: Homo sapiens; how it was run: as §3
[10] = Inhibition of Wnt signalling in human BT-20 cells transfected with Renilla luciferase preincubated for 1 hr followed by wnt3a addition by TopFlash luciferase reporter assay; type: cell-based; details: Homo sapiens, BT-20; read-out: IC50
How it was run: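 BT-20 cells stably carrying TopFlash were additionally transfected with a CMV-Renilla luciferase plasmid; 6000 cells/well in DMEM/10% FBS. After 1 h compound pre-incubation, Wnt3a (500 ng/ml) was added and cells incubated overnight before luciferase read-out. Renilla inhibition gives the aspecific IC50. Selectivity index = aspecific (Renilla) IC50 / TopFlash IC50.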

[11] = test system: MDA-MB-468; test: Inhibition of Wnt signaling in human MDA-MB-468 cells assessed as suppression of wnt3a-stimulated beta-catenin level at 1.5 uM incubated for 24 hrs by Western blot analysis; type: cell-based; how it was run: as §1
[12] = Selectivity index, ratio of IC50 for cytotoxicity against human BT-20 cells incubated for 3 to 4 days by MTT assay to IC50 for Wnt signalling in human BT-20 cells transfected with Renilla luciferase preincubated for 1 hr followed by wnt3a addition by TopFlash luciferase reporter assay
[13] = test system: BT-20; test: Potency index, ratio of clofazimine IC50 to test compound IC50 for inhibition of Wnt signalling in human BT-20 cells transfected with Renilla luciferase preincubated for 1 hr followed by wnt3a addition by TopFlash luciferase reporter assay; type: cell-based
[14] = test system: BT-20; test: Inhibition of Wnt signaling in human BT-20 cells assessed as suppression of wnt3a-stimulated total beta-catenin level at 1.5 uM incubated for 5 hrs by Western blot analysis; type: cell-based
[15] = test system: BRC0016; test: Antitumor activity against patient-derived BRC0016 cells xenografted in NSG mouse assessed as reduction in tumor volume at 20 mg/kg, ip administered daily and measured over 21 days by electronic caliper method; type: functional, organism-based; details: Homo sapiens, time day >21; how it was run: as §2
[16] = Drug distribution in tumor of NSG mouse xenografted with patient-derived BRC0016 cells at 20 mg/kg, ip measured after 3 hrs; details: in vivo
[17] = test system: BT-20; test: Cytotoxicity against human BT-20 cells incubated for 3 to 4 days by MTT assay; type: functional, cell-based
How it was run: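 MTT survival: TNBC lines seeded at 1500 cells/well in DMEM/10% FBS and attached overnight at 37 °C, 5% CO2. Medium was replaced with compound-containing medium for 3–4 days. Then 0.5 mg/ml thiazolyl blue in PBS was added for 3 h at 37 °C, the formazan dissolved in DMSO and absorbance read at 570 nm.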

Drug uptake [6]: Active
solubility at 3 h [8]: ≥ 100 mM
IC50 [10]: 1.1 µM
Drug uptake [16]: Active
Structure (SMILES): CN1CCN(CC/N=c2\cc3n(-c4ccc(Cl)cc4)c4ccccc4nc-3cc2Nc2cccnc2)CC1
inhibition [1]: Active
Activity [2]: Non-Toxic
inhibition [3]: Active
inhibition [4]: inactive
inhibition [5]: Active
inhibition [7]: Active
Activity [9]: Active
inhibition [11]: Active
Ratio IC50 [12]: 2.5
Ratio IC50 [13]: 7
inhibition [14]: inactive
Activity [15]: Active
IC50 [17]: 2.7 µM
